Reference: ChEMBL document CHEMBL4257561, “7-Deacetyl-10-alkylthiocolchicine derivatives - new compounds with potent anticancer and fungicidal activity” (Medchemcomm, 2018)
Converted amounts (≈) assume the structure as drawn.

Experiments:
[1] = test system: Aspergillus versicolor; assay: Fungicidal activity against Aspergillus versicolor BAM8 ATCC 11730 after 7 days by microtiter method; assay type: functional; conditions: BAM8 ATCC 11730, 168 h
Summary of the method: (§1)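 Single-spore isolates kept on PDA slants. Spore suspensions ([…] CFU/mL) taken from two-week slants. Compound stock was 10 mg in 200 µL methanol; 10 µL of stock added to 100 µL PDA (39 g/L) per well, then 10 µL spores. Incubated aerobically 7 days, 28±1°C, RH >95%, dark. Growth scored on a three-point scale (+/±/−). Triplicates, with untreated and IPBC controls.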

[2] = test system: Penicillium cyclopium; assay: Antifungal activity against Penicillium cyclopium Westling after 7 days by microtiter method; assay type: functional; conditions: 168 h
[3] = test system: Paecilomyces variotii; assay: microbe, parasite or virus in culture; assay type: functional; conditions: BAM19 ATCC 18502, 168 h
[4] = test system: Talaromyces funiculosus; assay: microbe, parasite or virus in culture; assay type: functional; conditions: BAM22 ATCC 11797, 168 h
[5] = test system: DLD-1; assay: cells; assay type: functional, cell-based; conditions: Homo sapiens, DLD-1, 72 h
[6] = cells; assay type: cell-based; conditions: Homo sapiens, 72 h
[7] = test system: SK-OV-3; assay: cells; assay type: functional, cell-based; conditions: Homo sapiens, SK-OV-3, 72 h
[8] = test system: Trichoderma viride; assay: Antifungal activity against Trichoderma viride Pers after 7 days by microtiter method; assay type: functional; conditions: 168 h
[9] = test system: Talaromyces funiculosus; assay: Fungicidal activity against Penicillium funiculosum BAM22 ATCC 11797 after 7 days by microtiter method; assay type: functional; conditions: BAM22 ATCC 11797, 168 h; summary of the method: as §1
[10] = test system: Aureobasidium pullulans; assay: Fungicidal activity against Aureobasidium pullulans BAM10 ATCC 9348 after 7 days by microtiter method; assay type: functional; conditions: BAM10 ATCC 9348, 168 h; summary of the method: as §1
[11] = test system: Aureobasidium pullulans; assay: microbe, parasite or virus in culture; assay type: functional; conditions: BAM10 ATCC 9348, 168 h
[12] = test system: LoVo; assay: cells; assay type: functional, cell-based; conditions: Homo sapiens, 72 h
[13] = test system: MCF7; assay: cells; assay type: functional, cell-based; conditions: Homo sapiens, MCF7, 72 h
[14] = test system: Aspergillus niger; assay: Fungicidal activity against Aspergillus niger van Tiegen BAM4 ATCC 6275 after 7 days by microtiter method; assay type: functional; conditions: van Tiegen BAM4 ATCC 6275, 168 h; summary of the method: as §1
[15] = test system: Trichoderma viride; assay: Fungicidal activity against Trichoderma viride Pers after 7 days by microtiter method; assay type: functional; conditions: 168 h; summary of the method: as §1
[16] = test system: Penicillium cyclopium; assay: Fungicidal activity against Penicillium cyclopium Westling after 7 days by microtiter method; assay type: functional; conditions: 168 h; summary of the method: as §1
[17] = test system: Paecilomyces variotii; assay: Fungicidal activity against Paecilomyces variotii BAM19 ATCC 18502 after 7 days by microtiter method; assay type: functional; conditions: BAM19 ATCC 18502, 168 h; summary of the method: as §1
[18] = test system: MDA-MB-231; assay: cells; assay type: functional, cell-based; conditions: Homo sapiens, MDA-MB-231, 72 h
[19] = test system: SK-OV-3; assay: cells; assay type: functional, cell-based; conditions: Homo sapiens, SK-OV-3, 72 h; remark: listed apart in the source
[20] = test system: Chaetomium globosum; assay: Fungicidal activity against Chaetomium globosum BAM12 ATCC 6205 after 7 days by microtiter method; assay type: functional; conditions: BAM12 ATCC 6205, 168 h; summary of the method: as §1
[21] = test system: Aspergillus niger; assay: microbe, parasite or virus in culture; assay type: functional; conditions: van Tiegen BAM4 ATCC 6275, 168 h
[22] = test system: Chaetomium globosum; assay: microbe, parasite or virus in culture; assay type: functional; conditions: BAM12 ATCC 6205, 168 h
[23] = test system: Aspergillus versicolor; assay: microbe, parasite or virus in culture; assay type: functional; conditions: BAM8 ATCC 11730, 168 h

| SMILES | MFC [1] [µg/mL] | MIC [2] [µg/mL] | MFC [3] [µg/mL] | MFC [4] [µg/mL] | IC50 [5] [nM] | IC50 [6] [nM] | IC50 [7] [nM] | MFC [8] [µg/mL] | MFC [9] [µg/mL] | MFC [10] [µg/mL] | MIC [11] [µg/mL] | IC50 [12] [nM] | MFC [14] [µg/mL] | MFC [15] [µg/mL] | MFC [16] [µg/mL] | MFC [17] [µg/mL] | IC50 [19] [nM] | MFC [21] [µg/mL] | MIC [22] [µg/mL] | MFC [23] [µg/mL] | other results |
| --- | --- | --- | --- | --- | --- | --- | --- | --- | --- | --- | --- | --- | --- | --- | --- | --- | --- | --- | --- | --- | --- |
| CCCCSc1ccc2c(cc1=O)[C@@H](N)CCc1cc(OC)c(OC)c(OC)c1-2 | > 4000 | 260 (≈ 626 µM) | 1000 (≈ 2410 µM) | 1000 (≈ 2410 µM) | 720 | 2170 | 9 | 2000 (≈ 4810 µM) | 1000 (≈ 2410 µM) | 260 (≈ 626 µM) | 260 (≈ 626 µM) | 1870 | > 4000 | 2000 (≈ 4810 µM) | 260 (≈ 626 µM) | 1000 (≈ 2410 µM) | 62 | > 4000 | 130 (≈ 313 µM) | > 4000 | IC50 [13]: 1460 nM; IC50 [18]: 4180 nM; MFC [20]: 130 µg/mL (≈ 313 µM) |
| COc1cc2c(c(OC)c1OC)-c1ccc(SC(C)C)c(=O)cc1[C@@H](N)CC2 | > 4000 | 500 (≈ 1250 µM) | 1000 (≈ 2490 µM) | 1000 (≈ 2490 µM) | 6260 | 1680 | 4 | 2000 (≈ 4980 µM) | 1000 (≈ 2490 µM) | 260 (≈ 648 µM) | 260 (≈ 648 µM) | 130 | > 4000 | 2000 (≈ 4980 µM) | 500 (≈ 1250 µM) | 1000 (≈ 2490 µM) | 27 | > 4000 | 130 (≈ 324 µM) | > 4000 | IC50 [13]: 4900 nM; IC50 [18]: 5000 nM; MFC [20]: 130 µg/mL (≈ 324 µM) |
| CCCCNC(=O)OCC#CI [IODOCARB] | 2 (≈ 7.12 µM) | 2 (≈ 7.12 µM) | 2 (≈ 7.12 µM) | 2 (≈ 7.12 µM) | – | – | – | 100 (≈ 356 µM) | 2 (≈ 7.12 µM) | 1 (≈ 3.56 µM) | 1 (≈ 3.56 µM) | – | 2 (≈ 7.12 µM) | 100 (≈ 356 µM) | 2 (≈ 7.12 µM) | 2 (≈ 7.12 µM) | – | 2 (≈ 7.12 µM) | 5 (≈ 17.8 µM) | 2 (≈ 7.12 µM) | MFC [20]: 5 µg/mL (≈ 17.8 µM) |
| O=C(/C=C/c1ccccc1)c1ccccc1 [CHALCONE] | 2000 (≈ 9600 µM) | 260 (≈ 1250 µM) | 1000 (≈ 4800 µM) | 130 (≈ 624 µM) | – | – | – | 500 (≈ 2400 µM) | 130 (≈ 624 µM) | 500 (≈ 2400 µM) | 500 (≈ 2400 µM) | – | 65 (≈ 312 µM) | 500 (≈ 2400 µM) | 260 (≈ 1250 µM) | 1000 (≈ 4800 µM) | – | 65 (≈ 312 µM) | 130 (≈ 624 µM) | 2000 (≈ 9600 µM) | MFC [20]: 130 µg/mL (≈ 624 µM) |
| CCSc1ccc2c(cc1=O)[C@@H](N)CCc1cc(OC)c(OC)c(OC)c1-2 | – | > 4000 | > 4000 | > 4000 | 510 | 150 | 305 | > 4000 | – | – | > 4000 | 390 | – | – | – | – | 409 | > 4000 | > 4000 | > 4000 | IC50 [13]: 1620 nM; IC50 [18]: 3550 nM |
| CCCCSc1ccc2c(cc1=O)[C@@H](NC(C)=O)CCc1cc(OC)c(OC)c(OC)c1-2 | – | > 4000 | > 4000 | > 4000 | – | – | – | > 4000 | – | – | > 4000 | – | – | – | – | – | – | > 4000 | > 4000 | > 4000 | – |
| COc1cc2c(c(OC)c1OC)-c1ccc(SC(C)C)c(=O)cc1[C@@H](NC(C)=O)CC2 | – | > 4000 | > 4000 | > 4000 | – | – | – | > 4000 | – | – | > 4000 | – | – | – | – | – | – | > 4000 | > 4000 | > 4000 | – |
| COc1cc2c(c(OC)c1OC)-c1ccc(OC)c(=O)cc1[C@@H](NC(C)=O)CC2 [COLCHICINE] | > 4000 | > 4000 | > 4000 | > 4000 | 43 | 586 | 198 | > 4000 | > 4000 | 0.001 (≈ 0.0025 µM) | 0.001 (≈ 0.0025 µM) | 119 | > 4000 | > 4000 | > 4000 | > 4000 | 210 | > 4000 | > 4000 | > 4000 | IC50 [13]: 41 nM; IC50 [18]: 25 nM; MFC [20]: > 4000 µg/mL |
| CCSc1ccc2c(cc1=O)[C@@H](NC(C)=O)CCc1cc(OC)c(OC)c(OC)c1-2 | – | > 4000 | > 4000 | > 4000 | – | – | – | > 4000 | – | – | > 4000 | – | – | – | – | – | – | > 4000 | > 4000 | > 4000 | – |
| CCCSc1ccc2c(cc1=O)[C@@H](NC(C)=O)CCc1cc(OC)c(OC)c(OC)c1-2 | – | > 4000 | > 4000 | > 4000 | – | – | – | > 4000 | – | – | > 4000 | – | – | – | – | – | – | > 4000 | > 4000 | > 4000 | – |
| COc1cccc2c1C(=O)c1c(O)c3c(c(O)c1C2=O)C[C@@](O)(C(=O)CO)C[C@@H]3O[C@H]1C[C@H](N)[C@H](O)[C@H](C)O1 [DOXORUBICIN] | – | – | – | – | 145 | 850 | 32.6 | – | – | – | – | 78.3 | – | – | – | – | 128 | – | – | – | – |
| CCCSc1ccc2c(cc1=O)[C@@H](N)CCc1cc(OC)c(OC)c(OC)c1-2 | > 4000 | 2000 (≈ 4980 µM) | 1000 (≈ 2490 µM) | 2000 (≈ 4980 µM) | 3420 | 670 | 22 | 2000 (≈ 4980 µM) | 2000 (≈ 4980 µM) | > 4000 | > 4000 | 3830 | > 4000 | 2000 (≈ 4980 µM) | 2000 (≈ 4980 µM) | 1000 (≈ 2490 µM) | 46 | > 4000 | > 4000 | > 4000 | IC50 [13]: 2080 nM; IC50 [18]: 4240 nM; MFC [20]: > 4000 µg/mL |
